Laboratory results: ChEMBL document CHEMBL1122365, “Substituted 1,4-naphthoquinones vs. the ascitic sarcoma 180 of mice” (J Med Chem, 1983)
In brackets after ≈: the same amount, converted by molar mass.

Legend:
[1] = Solubility in water was determined; format: physicochemical
[2] = system: Mus musculus; assay: Maximum survival by an optimum dose at 100 mg/kg in treated to that of untreated mice; format: functional
[3] = Tested for acute toxicity which is the single dose given intraperitoneally that will kill one-half of the mice within 5 days; format: organism-based; conditions: mouse, in vivo, ip
[4] = Effective dose that would give a 25% increase in the survival time against the ascitic sarcoma 180 in mice; format: functional, Mus musculus
Summary of the method: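 Swiss mice given 10⁶ ascitic sarcoma 180 cells ip on day 0, then one ip dose of compound daily on days 1-3, with several dose levels. T/C is the mean survival of treated mice over the survival of untreated mice. ED25 is the daily dose giving T/C = 125%, interpolated or extrapolated from a semilog plot of T/C vs. log dose.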

[5] = Partition coefficient (logP); format: physicochemical; conditions: octanol/water
Summary of the method: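 Shake-flask method: four samples per compound (1.50–20.0 mg) each equilibrated between known volumes of 1-octanol and water. Solute concentration measured spectroscopically in the water phase; octanol-phase concentration taken by difference. Partition coefficient is the ratio of the two concentrations.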

[6] = system: Mus musculus; assay: Maximum survival by an optimum dose at 7 mg/kg in treated to that of untreated mice; format: functional
[7] = system: Mus musculus; assay: Maximum survival by an optimum dose at 3 mg/kg in treated to that of untreated mice; format: functional
[8] = system: Mus musculus; assay: Maximum survival by an optimum dose at 4 mg/kg in treated to that of untreated mice; format: functional
[9] = system: Mus musculus; assay: Maximum survival by an optimum dose at 25 mg/kg in treated to that of untreated mice; format: functional
[10] = system: Mus musculus; assay: Maximum survival by an optimum dose at 80 mg/kg in treated to that of untreated mice; format: functional
[11] = system: Mus musculus; assay: Maximum survival by an optimum dose at 30 mg/kg in treated to that of untreated mice; format: functional
[12] = system: Mus musculus; assay: Maximum survival by an optimum dose at 20 mg/kg in treated to that of untreated mice; format: functional
[13] = system: Mus musculus; assay: Maximum survival by an optimum dose at 6 mg/kg in treated to that of untreated mice; format: functional
[14] = system: Mus musculus; assay: Maximum survival by an optimum dose at 60 mg/kg in treated to that of untreated mice; format: functional
[15] = Mus musculus, Sarcoma-180, read-out: ED25

| Structure (SMILES) | solubility [1] [µg/mL] | Optimal dose [2] [%] | LD50 at 120 h [3] [mg/kg] | ED25 [4] [mmol/kg] | ED25 [4, 15] [mg/kg] | logP ([5]; read-out: logP) | Optimal dose [6] [%] | Optimal dose [7] [%] | Optimal dose [8] [%] | Optimal dose [9] [%] | Optimal dose [10] [%] | logP [5] | Optimal dose [11] [%] | Optimal dose [12] [%] | Optimal dose [13] [%] | Optimal dose [14] [%] |
| --- | --- | --- | --- | --- | --- | --- | --- | --- | --- | --- | --- | --- | --- | --- | --- | --- |
| O=C1C(=O)c2ccccc2C(O)=C1C1CCCC1 | 9.5 (≈ 39.2 µM) | 116 | 400 | 0.582 | 141 | 2.69 | – | – | – | – | – | – | – | – | – | – |
| CCCOC1=C(Cl)C(=O)c2ccccc2C1=O | – | – | 20 | 0.01 | 2.45 | 2.95 | 271 | – | – | – | – | – | – | – | – | – |
| CCOC1=C(Cl)C(=O)c2ccccc2C1=O | 34.1 (≈ 144 µM) | – | 16 | 0.008 | 1.97 | 2.61 | – | 230 | – | – | – | – | – | – | – | – |
| COC1=C(Cl)C(=O)c2ccccc2C1=O | 39.3 (≈ 177 µM) | – | 14 | 0.011 | 2.49 | 2.15 | – | – | 315 | – | – | – | – | – | – | – |
| O=C1C=C(O)C(=O)c2ccccc21 [LAWSONE] | 255 (≈ 1460 µM) | – | 100 | 0.19 | 33 | 1.07 | – | – | – | 104 | – | – | – | – | – | – |
| O=C1C(Cl)=C(Nc2ccccc2)C(=O)c2ccccc21 | 2.4 (≈ 8.46 µM) | – | 1600 | 0.331 | 94 | – | – | – | – | – | 117 | 4.04 | – | – | – | – |
| O=C1C=CC(=O)c2ccccc21 [NAPHTHOQUINONE] | 89.4 (≈ 565 µM) | – | 5.5 | 0.012 | 1.9 | 1.74 | – | 347 | – | – | – | – | – | – | – | – |
| CC1=CC(=O)c2ccccc2C1=O [MENADIONE] | 10.6 (≈ 61.6 µM) | – | 150 | 0.174 | 30 | 2.25 | – | – | – | – | – | – | 126 | – | – | – |
| NC1=C(Cl)C(=O)c2ccccc2C1=O | 37.7 (≈ 182 µM) | – | 800 | 0.123 | 25.5 | 2.08 | – | – | – | – | – | – | – | 112 | – | – |
| CC(=O)NC1=C(Cl)C(=O)c2ccccc2C1=O | 106 (≈ 425 µM) | – | 11 | 0.01 | 2.97 | 1.42 | – | – | 284 | – | – | – | – | – | – | – |
| O=C1C(Cl)=C(Cl)C(=O)c2ccccc21 [Dichlon] | – | – | – | 0.022 | 4.89 | 3.16 | – | – | – | – | – | – | – | – | 189 | – |
| COC1=CC(=O)c2ccccc2C1=O [2-Methoxy-1,4-naphthoquinone] | 31.3 (≈ 166 µM) | – | 320 | 0.262 | 49.3 | 1.59 | – | – | – | – | – | – | – | – | – | 154 |
